Reference: ChEMBL document CHEMBL1795263, “Identification of 5-arylidene-4-thiazolidinone derivatives endowed with dual activity as aldose reductase inhibitors and antioxidant agents for the treatment of diabetic complications” (Eur J Med Chem, 2011)
Active and inactive are the calls of the source. No cut-off for these calls is given here.

Tests used:
[1] = biological target: Aldo-keto reductase family 1 member B1 (Bos taurus) (UniProt P16116); experiment: Inhibition of bovine lens ALR2 at 25 uM; details: Lens of camera-type eye
[2] = biological target: Aldo-keto reductase family 1 member B1 (Bos taurus, UniProt P16116); experiment: Inhibition of bovine lens ALR2; parameters: species or system Lens of camera-type eye
In short: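 ALR2 was purified from bovine lens by DE-52 ion exchange and Matrex Orange A affinity chromatography (0.8 U/mg). Assay at 37 °C with 4.67 mM D,L-glyceraldehyde and 0.11 mM NADPH in 0.25 M sodium phosphate pH 6.8, 0.38 M ammonium sulfate and 0.5 mM EDTA, with 1% (v/v) DMSO. IC50 was fitted by nonlinear one-site competition on log dose-inhibition curves from ≥7 concentrations; 95% confidence limits given.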

Brain = experiment: Antioxidant activity against FeCl3/ascorbic acid-induced lipid peroxidation in rat brain homogenate at 100 uM by TBARS assay; assay type: functional, tissue-based
In short: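 Fresh rat brain homogenised 10% (w/v) in phosphate buffer pH 7.4. Homogenate was incubated with 20 µM FeCl3 and 100 µM ascorbic acid (final) plus compound (100 uM) or α-tocopherol for 30 min at 37 °C. Thiobarbituric acid/HCl was added, then boiling, n-butanol extraction and A532 read. Values are nmol MDA/10 mg wet tissue from a tetramethoxypropane standard curve; mean ± S.E.M., ≥2 determinations in triplicate.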

| SMILES | inhibition [1] | IC50 [2] | Activity (Brain) |
| --- | --- | --- | --- |
| O=C1NC(=O)/C(=C/c2ccc(/C=C/c3ccc(C(F)(F)F)cc3)cc2)S1 | 29% |  |  |
| COc1ccc(/C=C/C=C2/SC(=O)NC2=O)cc1 | 51% |  |  |
| O=C(O)CN1C(=O)/C(=C\c2ccc(OCc3ccccc3)cc2)S/C1=N\c1ccccc1 |  | 4900 nM |  |
| O=C(O)CN1C(=O)/C(=C\c2ccc3ccccc3c2)S/C1=N\c1ccccc1 |  | 2700 nM |  |
| O=C1NC(=O)/C(=C/C=C/c2ccc(C(F)(F)F)cc2)S1 | 65% |  |  |
| O=C(O)CN1C(=O)/C(=C\c2ccc(Oc3ccccc3)cc2)S/C1=N\c1ccccc1 |  | 4400 nM |  |
| O=C1NC(=O)/C(=C\C=C\c2ccccc2)S1 | 31% |  |  |
| O=C(O)CN1C(=O)S/C(=C\C=C\c2ccc(C(F)(F)F)cc2)C1=O |  | 300 nM | Active |
| Cc1ccc(/C=C/c2ccc(/C=C3\SC(=O)NC3=O)cc2)cc1 | 39% |  |  |
| COc1ccc(/C=C/c2ccc(/C=C3\SC(=O)NC3=O)cc2)cc1 | inactive |  |  |
| Cc1ccc(/C=C/C=C2/SC(=O)NC2=O)cc1 | 46% |  |  |

Now from value to molecule, other results behind:

| inhibition [1] | IC50 [2] | SMILES | Activity (Brain) |
| --- | --- | --- | --- |
|  | 1250 nM | O=C(O)CN1C(=O)S/C(=C\c2ccc(/C=C/c3ccc(C(F)(F)F)cc3)cc2)C1=O | Active |
|  | 850 nM | COc1ccc(/C=C/C=C2\SC(=O)N(CC(=O)O)C2=O)cc1 | Active |
|  | 1320 nM | O=C(O)CN1C(=O)S/C(=C\C=C\c2ccccc2)C1=O | Active |
|  | 270 nM | O=C(O)CN1C(=O)S/C(=C\c2ccc(/C=C/c3ccccc3)cc2)C1=O | Active |
| inactive |  | O=C1NC(=O)/C(=C/c2ccc(/C=C/c3ccccc3)cc2)S1 |  |
|  | 1050 nM | Cc1ccc(/C=C/C=C2\SC(=O)N(CC(=O)O)C2=O)cc1 | Active |
|  | 250 nM | COc1ccc(/C=C/c2ccc(/C=C3\SC(=O)N(CC(=O)O)C3=O)cc2)cc1 | Active |
|  | 350 nM | Cc1ccc(/C=C/c2ccc(/C=C3\SC(=O)N(CC(=O)O)C3=O)cc2)cc1 | Active |
|  | 70 nM | O=C(O)CN1C(=O)S/C(=C\c2ccc(Oc3ccccc3)cc2)C1=O |  |
